From ChEMBL document CHEMBL4020839, “Class I HDAC Inhibitors Display Different Antitumor Mechanism in Leukemia and Prostatic Cancer Cells Depending on Their p53 Status” (J Med Chem, 2018)
Activity calls are given as the source filed them. The rule behind the calls is not given here.

Experiments:
[1] = molecular target: T1, Histone deacetylase 7 (Homo sapiens, UniProt Q8WUI4); assay: Inhibition of recombinant human N-terminal GST-tagged HDAC7 (518-end residues) expressed in baculovirus expression system using Boc-Lys(trifluoroacetyl)-AMC as substrate preincubated for 1 hr followed by substrate addition measured after 2 hrs by fluorescence assay
T1 sequence (Q8WUI4 whole entry): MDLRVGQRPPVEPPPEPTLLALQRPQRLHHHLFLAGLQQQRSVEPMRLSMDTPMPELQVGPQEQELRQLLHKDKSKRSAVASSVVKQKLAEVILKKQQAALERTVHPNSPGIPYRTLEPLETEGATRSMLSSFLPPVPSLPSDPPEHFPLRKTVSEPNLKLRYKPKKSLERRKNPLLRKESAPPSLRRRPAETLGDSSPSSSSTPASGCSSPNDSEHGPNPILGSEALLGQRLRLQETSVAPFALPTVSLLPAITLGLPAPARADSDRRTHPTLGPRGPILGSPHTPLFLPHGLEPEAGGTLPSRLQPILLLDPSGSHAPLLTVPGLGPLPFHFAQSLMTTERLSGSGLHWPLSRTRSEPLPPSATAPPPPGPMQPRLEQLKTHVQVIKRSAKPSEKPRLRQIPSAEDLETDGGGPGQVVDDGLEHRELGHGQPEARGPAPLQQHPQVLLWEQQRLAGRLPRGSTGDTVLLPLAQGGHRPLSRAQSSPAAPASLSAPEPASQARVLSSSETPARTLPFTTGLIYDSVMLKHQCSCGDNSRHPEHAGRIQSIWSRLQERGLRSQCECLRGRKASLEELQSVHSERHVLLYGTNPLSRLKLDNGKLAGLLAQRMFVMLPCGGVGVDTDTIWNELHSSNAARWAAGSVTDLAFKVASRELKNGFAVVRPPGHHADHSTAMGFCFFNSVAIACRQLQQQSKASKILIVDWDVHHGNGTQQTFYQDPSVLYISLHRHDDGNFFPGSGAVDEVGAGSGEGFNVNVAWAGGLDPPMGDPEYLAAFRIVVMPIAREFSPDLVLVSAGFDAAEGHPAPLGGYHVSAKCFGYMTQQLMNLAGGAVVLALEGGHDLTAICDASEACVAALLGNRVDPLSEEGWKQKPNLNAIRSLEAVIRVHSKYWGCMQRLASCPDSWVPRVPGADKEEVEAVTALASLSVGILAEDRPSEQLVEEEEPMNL
In short: (§1)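 Recombinant HDAC incubated with serial compound dilutions at 30 °C for 1 h. Reaction run 2 h at 30 °C, stopped with developer containing trypsin and TSA. Fluorescence read after 30 min at 360/460 nm. Inhibition relative to control wells; IC50 from variable-slope fit.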

[2] = molecular target: Histone deacetylase 9 (Homo sapiens, UniProt Q9UKV0); assay: Inhibition of recombinant human C-terminal His-tagged HDAC9 (604 to 1066 residues) expressed in baculovirus expression system using Boc-Lys(trifluoroacetyl)-AMC as substrate preincubated for 1 hr followed by substrate addition measured after 2 hrs by fluorescence assay; in short: as §1
[3] = tested on: MV4-11; assay: Downregulation of HDAC6 protein expression in human MV4-11 cells at >= 0.5 uM after 24 hrs by Western blot analysis; assay type: functional, cell-based
In short: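 MV4-11 cells treated 24 h at 0.25, 0.5, 1 and 2 μM, with 5 μM SAHA as reference. RIPA lysates normalized by BCA, run on 4–12% Bis-Tris gels, probed with primary antibodies at 1/1000 overnight at 4 °C. HDAC6 and acetylated histones/tubulin detected; actin as loading control. Representative of n = 2.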

[4] = molecular target: Histone deacetylase 3/Nuclear receptor corepressor 2 (HDAC3/NCoR2) (Homo sapiens, UniProt O15379); assay: Inhibition of full length recombinant human C-terminal His-tagged HDAC3/N-terminal GST-tagged NCOR2 co-expressed in baculovirus expression system using Boc-Lys(acetyl)-AMC as substrate preincubated for 1 hr followed by substrate addition measured after 2 hrs by fluorescence assay; in short: as §1
[5] = molecular target: Histone deacetylase 4 (Homo sapiens, UniProt P56524); assay: Inhibition of recombinant human N-terminal GST-tagged/C-terminal His-tagged HDAC4 (627 to 1084 residues) expressed in baculovirus expression system using Boc-Lys(trifluoroacetyl)-AMC as substrate preincubated for 1 hr followed by substrate addition measured after 2 hrs by fluorescence assay; in short: as §1
[6] = tested on: PC-3; assay: Antiproliferative activity against human PC3 cells assessed as cell viability at 2 uM after 48 hrs by CellTiter-Blue assay relative to control; assay type: functional, cell-based
In short: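 MV4-11 and PC-3 cells treated with 10 or 2 μM (or 0 μM) and sampled at 24 and 48 h. Viable cells measured by CellTiter-Blue resorufin fluorescence, read as in the EC50 assay, which is proportional to viable cell number. Representative of n = 2 experiments.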

[7] = tested on: PC-3; assay: Induction of morphological changes in human PC3 cells at 2 to 10 uM after 48 hrs by phase contrast microscopic method; assay type: functional, cell-based
In short: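 PC-3 cells treated 48 h with vehicle (DMSO), 2 μM or 10 μM and examined by phase-contrast light microscopy for morphology. Representative of n = 2.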

[8] = tested on: PC-3; assay: Downregulation of HDAC1 protein expression in human PC3 cells at 1 to 2 uM after 24 hrs by Western blot method; assay type: functional, cell-based
In short: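 MV4-11 (1,500,000/well) or PC-3 (300,000/well) grown 12 h, then treated 24 h at 1 and 2 μM, with 5 μM SAHA as reference. RIPA lysis, sonication and centrifugation, BCA normalization. NuPAGE 4–12% Bis-Tris gel in MES, transfer, primary antibodies 1/1000 overnight at 4 °C. Actin as loading control.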

[9] = tested on: MV4-11; assay: Cell cycle arrest in human MV4-11 cells assessed as accumulation at subG1 phase after 24 hrs by propidium iodide staining based flow cytometry; assay type: functional
[10] = tested on: MV4-11; assay: Induction of p53 degradation in human MV4-11 cells up to 2 uM up to 6 hrs by Western blot analysis; assay type: functional, cell-based
[11] = molecular target: Histone deacetylase 1 (Homo sapiens, UniProt Q13547); settings: 0.25 to 2 uM
[12] = molecular target: Histone deacetylase 2 (Homo sapiens, UniProt Q92769); settings: 0.25 to 2 uM
[13] = molecular target: Histone deacetylase 3 (Homo sapiens) (UniProt O15379); settings: 0.25 to 2 uM
[14] = molecular target: Histone deacetylase 3 (Homo sapiens) (UniProt O15379); settings: 0.25 to 2 uM; remark: listed apart in the source

Sequence of Histone deacetylase 3 (Homo sapiens) (O15379 whole entry): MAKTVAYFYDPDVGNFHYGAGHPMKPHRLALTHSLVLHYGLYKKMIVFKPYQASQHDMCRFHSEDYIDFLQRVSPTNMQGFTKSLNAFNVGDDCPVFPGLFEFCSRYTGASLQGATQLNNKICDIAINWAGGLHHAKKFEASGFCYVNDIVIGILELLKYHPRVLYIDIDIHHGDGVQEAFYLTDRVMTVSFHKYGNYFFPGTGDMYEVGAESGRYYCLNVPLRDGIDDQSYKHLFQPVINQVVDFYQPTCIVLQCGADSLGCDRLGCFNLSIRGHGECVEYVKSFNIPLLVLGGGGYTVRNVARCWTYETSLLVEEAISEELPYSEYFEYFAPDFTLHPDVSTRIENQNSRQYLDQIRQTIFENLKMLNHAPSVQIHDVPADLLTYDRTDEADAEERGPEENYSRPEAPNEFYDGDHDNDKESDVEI
Sequence of Histone deacetylase 9 (Q9UKV0 whole entry, the tested form may be a part): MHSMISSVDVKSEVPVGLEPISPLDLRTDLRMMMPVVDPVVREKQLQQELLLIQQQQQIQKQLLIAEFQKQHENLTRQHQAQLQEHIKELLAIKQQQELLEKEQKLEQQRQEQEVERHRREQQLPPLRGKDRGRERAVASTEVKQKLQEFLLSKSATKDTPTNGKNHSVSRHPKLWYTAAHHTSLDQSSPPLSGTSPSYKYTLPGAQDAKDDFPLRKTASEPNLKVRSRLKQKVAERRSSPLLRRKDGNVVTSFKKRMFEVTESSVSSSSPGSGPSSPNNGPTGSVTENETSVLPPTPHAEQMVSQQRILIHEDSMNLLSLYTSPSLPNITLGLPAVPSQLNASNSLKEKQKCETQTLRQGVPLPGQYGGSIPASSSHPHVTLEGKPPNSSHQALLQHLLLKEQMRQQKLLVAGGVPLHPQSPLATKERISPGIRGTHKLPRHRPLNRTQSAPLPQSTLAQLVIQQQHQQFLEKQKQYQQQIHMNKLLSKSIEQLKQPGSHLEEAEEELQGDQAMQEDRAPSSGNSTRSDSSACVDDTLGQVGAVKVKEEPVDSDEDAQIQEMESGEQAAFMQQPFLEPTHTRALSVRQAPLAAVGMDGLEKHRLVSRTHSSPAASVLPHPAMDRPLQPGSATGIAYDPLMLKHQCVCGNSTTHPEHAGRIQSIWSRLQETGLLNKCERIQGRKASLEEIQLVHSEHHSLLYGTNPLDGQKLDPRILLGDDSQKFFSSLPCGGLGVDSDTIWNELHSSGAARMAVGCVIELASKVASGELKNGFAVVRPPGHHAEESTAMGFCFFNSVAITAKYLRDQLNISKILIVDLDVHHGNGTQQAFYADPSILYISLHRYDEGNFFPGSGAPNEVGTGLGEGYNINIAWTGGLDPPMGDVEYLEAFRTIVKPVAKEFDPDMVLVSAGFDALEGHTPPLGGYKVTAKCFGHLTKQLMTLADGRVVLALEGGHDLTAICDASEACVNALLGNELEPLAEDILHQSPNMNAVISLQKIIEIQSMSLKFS
Sequence of Histone deacetylase 2 (Q92769 whole entry): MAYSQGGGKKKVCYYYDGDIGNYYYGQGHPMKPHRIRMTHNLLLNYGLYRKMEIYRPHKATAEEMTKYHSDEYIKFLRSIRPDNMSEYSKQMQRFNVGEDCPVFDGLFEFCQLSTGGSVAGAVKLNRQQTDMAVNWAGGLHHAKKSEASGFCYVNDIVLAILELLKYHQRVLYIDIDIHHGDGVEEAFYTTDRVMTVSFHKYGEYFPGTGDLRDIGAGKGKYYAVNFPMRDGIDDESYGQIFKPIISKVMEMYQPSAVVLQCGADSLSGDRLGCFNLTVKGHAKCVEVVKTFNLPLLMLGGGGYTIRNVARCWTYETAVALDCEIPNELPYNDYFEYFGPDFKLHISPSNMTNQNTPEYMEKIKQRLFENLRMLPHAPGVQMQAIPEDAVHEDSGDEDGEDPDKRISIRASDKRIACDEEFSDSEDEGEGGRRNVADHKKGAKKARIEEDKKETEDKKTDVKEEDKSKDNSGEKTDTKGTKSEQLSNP
Sequence of Histone deacetylase 3/Nuclear receptor corepressor 2 (HDAC3/NCoR2) (O15379 whole entry, the tested form may be a part): as the sequence (O15379 whole entry) above
Sequence of Histone deacetylase 3/Nuclear receptor corepressor 2 (HDAC3/NCoR2) (Q9Y618 whole entry, further chain, the tested form may be a part): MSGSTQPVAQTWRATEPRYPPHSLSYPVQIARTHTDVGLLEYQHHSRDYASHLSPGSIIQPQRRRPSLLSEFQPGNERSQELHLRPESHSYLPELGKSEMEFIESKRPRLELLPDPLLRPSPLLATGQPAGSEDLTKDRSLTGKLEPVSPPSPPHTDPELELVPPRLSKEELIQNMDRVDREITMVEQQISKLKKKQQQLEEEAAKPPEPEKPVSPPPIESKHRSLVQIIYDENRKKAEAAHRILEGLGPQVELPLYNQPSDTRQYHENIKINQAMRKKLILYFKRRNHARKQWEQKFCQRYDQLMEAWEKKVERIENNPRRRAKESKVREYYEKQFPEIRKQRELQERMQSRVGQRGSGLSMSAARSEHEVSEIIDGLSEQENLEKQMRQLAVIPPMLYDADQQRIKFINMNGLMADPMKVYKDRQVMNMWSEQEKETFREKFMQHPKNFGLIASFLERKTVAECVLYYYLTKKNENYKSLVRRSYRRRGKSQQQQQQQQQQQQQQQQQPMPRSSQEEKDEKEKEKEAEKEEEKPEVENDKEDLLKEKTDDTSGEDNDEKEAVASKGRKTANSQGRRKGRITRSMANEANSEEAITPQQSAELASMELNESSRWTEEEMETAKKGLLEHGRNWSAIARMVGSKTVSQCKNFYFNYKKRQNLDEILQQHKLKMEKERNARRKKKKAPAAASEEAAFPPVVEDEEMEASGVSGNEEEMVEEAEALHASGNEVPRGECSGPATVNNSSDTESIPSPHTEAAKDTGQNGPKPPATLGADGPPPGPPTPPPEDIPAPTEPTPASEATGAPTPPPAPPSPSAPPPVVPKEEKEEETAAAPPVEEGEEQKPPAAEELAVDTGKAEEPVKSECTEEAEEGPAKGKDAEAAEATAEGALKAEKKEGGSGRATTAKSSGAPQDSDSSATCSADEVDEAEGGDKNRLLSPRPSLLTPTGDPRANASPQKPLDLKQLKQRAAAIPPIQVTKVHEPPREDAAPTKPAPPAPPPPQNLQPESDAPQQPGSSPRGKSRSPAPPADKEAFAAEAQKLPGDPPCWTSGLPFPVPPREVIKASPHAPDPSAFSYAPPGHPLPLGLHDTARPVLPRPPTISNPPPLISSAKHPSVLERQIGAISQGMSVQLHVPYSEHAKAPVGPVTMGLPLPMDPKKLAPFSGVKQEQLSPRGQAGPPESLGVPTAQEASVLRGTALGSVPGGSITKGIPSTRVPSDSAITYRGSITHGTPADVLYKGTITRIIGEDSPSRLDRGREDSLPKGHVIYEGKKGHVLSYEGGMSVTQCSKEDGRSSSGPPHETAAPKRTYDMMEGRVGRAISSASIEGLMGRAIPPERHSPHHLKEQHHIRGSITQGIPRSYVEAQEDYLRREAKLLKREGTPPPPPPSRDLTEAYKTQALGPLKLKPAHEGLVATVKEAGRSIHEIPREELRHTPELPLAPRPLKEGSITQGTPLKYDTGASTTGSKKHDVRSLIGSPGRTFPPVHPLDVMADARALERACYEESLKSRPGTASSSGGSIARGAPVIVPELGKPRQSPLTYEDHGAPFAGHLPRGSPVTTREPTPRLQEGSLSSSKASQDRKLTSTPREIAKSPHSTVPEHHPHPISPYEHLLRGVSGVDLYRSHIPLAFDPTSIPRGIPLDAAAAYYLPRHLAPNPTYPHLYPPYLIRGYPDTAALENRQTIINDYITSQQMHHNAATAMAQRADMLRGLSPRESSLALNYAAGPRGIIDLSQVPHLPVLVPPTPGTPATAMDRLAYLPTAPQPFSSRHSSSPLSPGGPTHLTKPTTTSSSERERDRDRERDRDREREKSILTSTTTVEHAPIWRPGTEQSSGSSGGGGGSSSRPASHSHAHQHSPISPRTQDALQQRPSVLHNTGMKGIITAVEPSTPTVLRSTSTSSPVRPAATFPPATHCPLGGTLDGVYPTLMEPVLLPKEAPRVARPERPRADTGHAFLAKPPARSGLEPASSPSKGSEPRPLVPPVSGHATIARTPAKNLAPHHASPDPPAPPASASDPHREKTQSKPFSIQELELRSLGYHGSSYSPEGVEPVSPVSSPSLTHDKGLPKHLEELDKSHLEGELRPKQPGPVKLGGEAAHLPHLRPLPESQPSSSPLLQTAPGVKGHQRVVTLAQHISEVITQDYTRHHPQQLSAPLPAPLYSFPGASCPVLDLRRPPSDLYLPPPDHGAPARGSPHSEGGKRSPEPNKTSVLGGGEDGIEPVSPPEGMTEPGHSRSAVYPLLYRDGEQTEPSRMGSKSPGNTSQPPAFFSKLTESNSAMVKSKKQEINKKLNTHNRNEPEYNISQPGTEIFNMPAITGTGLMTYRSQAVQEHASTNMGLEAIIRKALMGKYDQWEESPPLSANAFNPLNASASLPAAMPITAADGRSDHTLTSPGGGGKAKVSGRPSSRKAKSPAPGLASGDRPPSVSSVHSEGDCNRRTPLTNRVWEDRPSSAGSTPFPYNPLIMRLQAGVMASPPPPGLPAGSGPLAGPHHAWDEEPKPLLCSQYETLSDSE
Sequence of Histone deacetylase 1 (Q13547 whole entry): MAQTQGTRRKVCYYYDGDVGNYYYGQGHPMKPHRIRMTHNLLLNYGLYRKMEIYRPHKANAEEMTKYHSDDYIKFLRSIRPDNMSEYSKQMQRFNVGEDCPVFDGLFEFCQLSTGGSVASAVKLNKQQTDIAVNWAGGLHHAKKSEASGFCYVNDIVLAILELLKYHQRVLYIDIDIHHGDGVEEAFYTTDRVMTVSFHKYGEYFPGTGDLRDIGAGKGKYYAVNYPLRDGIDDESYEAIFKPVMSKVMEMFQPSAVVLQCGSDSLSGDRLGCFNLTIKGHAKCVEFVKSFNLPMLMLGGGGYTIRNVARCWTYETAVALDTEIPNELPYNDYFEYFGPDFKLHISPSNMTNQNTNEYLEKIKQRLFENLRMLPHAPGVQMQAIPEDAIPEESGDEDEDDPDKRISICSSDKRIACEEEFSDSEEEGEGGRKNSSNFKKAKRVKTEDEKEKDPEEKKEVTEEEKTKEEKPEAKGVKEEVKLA

CCCNNC(=O)c1ccc(NC(=O)[C@H](Cc2c[nH]c3ccccc23)NC(=O)c2ccc(OC)cc2)cc1
IC50 [1]: > 50 µM
IC50 [2]: > 50 µM
Activity [3]: Active
IC50 [4]: 0.00141 µM
IC50 [5]: > 50 µM
Activity [6]: inactive
Activity [7]: inactive
Activity [8]: inactive
Activity [9]: Dose-dependent effect
Activity [10]: Active
inhibition [11]: Active
inhibition [12]: Active
inhibition [13]: Active
inhibition [14]: Active
